Structures are written as SMILES. Active and inactive are the calls of the source. No cut-off for these calls is given here. Where a SMILES comes first, the peptide text is derived from it. [ ]: non-standard residue; d: D form. Phe(4-NO2) = N[C@@H](Cc1ccc([N+](=O)[O-])cc1)C(=O)O; Phg = N[C@H](C(=O)O)c1ccccc1; Nle = CCCC[C@H](N)C(=O)O; Nva = CCC[C@H](N)C(=O)O; Abu = CC[C@H](N)C(=O)O

Experiment [1] concerns the target D(2) dopamine receptor (Bos taurus) (UniProt P20288). As to the kind of experiment: Ability to stimulate the binding of [3H]ADTN to Dopamine receptor D2 isolated from bovine striatal membranes at 1 uM concentration. In a few lines: (§1)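 Membranes from freshly dissected bovine caudate, homogenized in 50 mM Tris-HCl/1 mM EDTA pH 7.4, centrifuged twice at 27000g. Resuspended in Tris-HCl with ascorbate, MnCl2, DTT, PMSF, soybean trypsin inhibitor and bacitracin. 0.2–0.3 mg protein incubated with 8 nM [3H]ADTN ± peptide (10⁻¹²–10⁻⁴ M) for 10 min at 37 °C in triplicate. GF/B filtration, scintillation counting, % increase in specific binding over control.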

The target is the same in experiment [2]. The experiment in a line: Ability to enhance the binding of [3H]ADTN to dopamine receptor D2 isolated from bovine striatal membranes; inactive. In a few lines:
as §1

Experiment [3] has the same target. As to the kind of experiment: Ability to enhance the binding of [3H]ADTN to Dopamine receptor D2 isolated from bovine striatal membranes; maximum effect at 0.1 uM. Put shortly:
as §1

Experiment [4] shares this target. As to the kind of experiment: Ability to enhance the binding of [3H]-ADTN to Dopamine receptor D2 isolated from bovine caudate membranes at 1 uM concentration. Put shortly:
as §1

D(2) dopamine receptor (Bos taurus), sequence (P20288 whole entry): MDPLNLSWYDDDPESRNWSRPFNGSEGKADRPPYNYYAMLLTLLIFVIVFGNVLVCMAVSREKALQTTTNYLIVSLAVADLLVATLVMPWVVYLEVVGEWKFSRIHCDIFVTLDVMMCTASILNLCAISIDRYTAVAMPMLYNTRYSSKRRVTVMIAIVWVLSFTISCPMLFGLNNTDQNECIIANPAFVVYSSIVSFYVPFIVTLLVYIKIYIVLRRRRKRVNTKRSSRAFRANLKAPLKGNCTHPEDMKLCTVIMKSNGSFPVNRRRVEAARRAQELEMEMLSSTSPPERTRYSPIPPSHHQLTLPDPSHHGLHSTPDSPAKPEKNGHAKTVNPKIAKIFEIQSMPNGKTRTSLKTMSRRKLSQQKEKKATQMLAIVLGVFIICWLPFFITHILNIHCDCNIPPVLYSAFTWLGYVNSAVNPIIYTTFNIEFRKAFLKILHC

For `NC(=O)CNC(=O)[C@H](Cc1ccccc1)NC(=O)[C@@H]1CCCN1` (H-Pro-Phe-Gly-NH2), the Stimulation in experiment [1] amounted to 31%.

Turning to `NC(=O)CNC(=O)[C@@H](NC(=O)[C@@H]1CCCN1)c1ccccc1` (H-Pro-[Phg]-Gly-NH2), the result in experiment [2] was inactive. As to `CCC[C@H](NC(=O)[C@@H]1CCCN1)C(=O)NCC(N)=O` (H-Pro-[Nva]-Gly-NH2), the result in experiment [2] was inactive. For `CCCC[C@H](NC(=O)[C@@H]1CCCN1)C(=O)NCC(N)=O` (H-Pro-[Nle]-Gly-NH2), the outcome in experiment [3] was Active. As for `NC(=O)CNC(=O)[C@H](CCc1ccccc1)NC(=O)[C@H]1CCCN1`, in experiment [2], the result was inactive.

Turning to `NC(=O)CNC(=O)[C@H](CCc1ccccc1)NC(=O)[C@@H]1CCCN1`, the result in experiment [2] was inactive. Turning to `COc1ccc(C[C@H](NC(=O)[C@@H]2CCCN2)C(=O)NCC(N)=O)cc1` (H-Pro-Tyr(Me)-Gly-NH2), in experiment [2], the outcome was inactive. As to `CC(C)C[C@H](NC(=O)[C@@H]1CCCN1)C(=O)NCC(N)=O` (H-Pro-Leu-Gly-NH2), the Stimulation in experiment [4] is 27%. In the case of `CC[C@H](C)[C@H](NC(=O)[C@@H]1CCCN1)C(=O)NCC(N)=O` (H-Pro-Ile-Gly-NH2), in experiment [2], the outcome was inactive. On to `NC(=O)CNC(=O)[C@H](Cc1ccc([N+](=O)[O-])cc1)NC(=O)[C@@H]1CCCN1` (H-Pro-[Phe(4-NO2)]-Gly-NH2), for which the outcome in experiment [2] was inactive. Consider `CC[C@H](NC(=O)[C@@H]1CCCN1)C(=O)NCC(N)=O` (H-Pro-[Abu]-Gly-NH2), for which the result in experiment [2] was inactive.
